Active and inactive are the calls of the source. No cut-off for these calls is given here.
Tests used:
MCF7 = assay: Cytotoxicity against human MCF7 cells assessed as reduction in cell viability at 200 uM after 24 hrs by MTS assay; assay type: functional, cell-based
Summary of the method: (§1)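 Single-concentration screen: exponentially growing HepG2 or MCF-7 cells were exposed to compounds for 24 h, and viability was read by MTS relative to control. DMSO (0.5%) was the solvent control; etoposide was the positive control.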

HepG2 [1] = assay: Cytotoxicity against human HepG2 cells assessed as reduction in cell viability at 200 uM after 24 hrs by MTS assay; assay type: functional, cell-based; summary of the method: as §1
[2] = target: DNA topoisomerase 2-beta (Homo sapiens) (UniProt Q02880); assay: (§2) Inhibition of human topoisomerase-2beta mediated decatenation at […] using kinetoplast DNA as substrate after 30 mins in presence of ATP by ethidium bromide staining-based gel electrophoresis method relative to control; parameters: scale not given: the % may be the effect or the level left
[3] = target: DNA topoisomerase 2-beta (Homo sapiens) (UniProt Q02880); assay: as §2; parameters: scale not given: the % may be the effect or the level left; remark: listed apart in the source
[4] = target: DNA topoisomerase 2-beta (Homo sapiens) (UniProt Q02880); assay: Inhibition of human topoisomerase-2beta mediated decatenation at 500 uM using kinetoplast DNA as substrate after 30 mins in presence of ATP by ethidium bromide staining-based gel electrophoresis method relative to control; parameters: scale not given: the % may be the effect or the level left
Summary of the method: (§3)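 One U of human topo IIα or IIβ with 200 ng kDNA, 30 min at 37 °C in 50 mM Tris-HCl pH 7.5, 125 mM NaCl, 10 mM MgCl2, 5 mM DTT, 0.5 mM EDTA, 0.1 mg/ml BSA, 1 mM ATP. Compounds (3.9–500 µM, 1% DMSO final) were added before the enzyme. Reactions were stopped with chloroform/isoamyl alcohol, run on a 1% TAE gel and stained with EtBr; inhibition came from band densitometry, in duplicate.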

[5] = target: DNA topoisomerase 2-beta (Homo sapiens) (UniProt Q02880); assay: Inhibition of human topoisomerase-2beta mediated decatenation at 125 uM using kinetoplast DNA as substrate after 30 mins in presence of ATP by ethidium bromide staining-based gel electrophoresis method relative to control; parameters: scale not given: the % may be the effect or the level left; summary of the method: as §3
[6] = target: T1, DNA topoisomerase 2-alpha (Homo sapiens, UniProt P11388); assay: (§4) Poison activity at human topoisomerase-2alpha assessed as linear DNA formation at […] using supercoiled pBR322 DNA as substrate after 60 mins by ethidium bromide staining based agarose gel electrophoresis method (reference value: […]); details: 1 h
[7] = target: T1, DNA topoisomerase 2-alpha; assay: Poison activity at human topoisomerase-2alpha assessed as linear DNA formation at 50 uM using supercoiled pBR322 DNA as substrate after 60 mins by ethidium bromide staining based agarose gel electrophoresis method (reference value: 1.77 %); details: 1 h
[8] = target: T1, DNA topoisomerase 2-alpha; assay: Poison activity at human topoisomerase-2alpha assessed as linear DNA formation at 500 uM using supercoiled pBR322 DNA as substrate after 60 mins by ethidium bromide staining based agarose gel electrophoresis method (reference value: […]); details: 1 h
[9] = target: T1, DNA topoisomerase 2-alpha; assay: Inhibition of human topoisomerase-2alpha mediated decatenation at 125 uM using kinetoplast DNA as substrate after 30 mins in presence of ATP by ethidium bromide staining-based gel electrophoresis method relative to control; parameters: scale not given: the % may be the effect or the level left
[10] = target: T1, DNA topoisomerase 2-alpha; assay: as §4; details: 1 h; remark: listed apart in the source
[11] = target: T1, DNA topoisomerase 2-alpha; assay: Poison activity at human topoisomerase-2alpha assessed as linear DNA formation at 125 uM using supercoiled pBR322 DNA as substrate after 60 mins by ethidium bromide staining based agarose gel electrophoresis method (reference value: […]); details: 1 h
[12] = target: T1, DNA topoisomerase 2-alpha; assay: Poison activity at human topoisomerase-2alpha assessed as linear DNA formation using supercoiled pBR322 DNA as substrate after 60 mins by ethidium bromide staining based agarose gel electrophoresis method; details: 1 h
HepG2 [13] = assay: Cytotoxicity against human HepG2 cells assessed as reduction in cell viability after 24 hrs by MTT assay; assay type: functional, cell-based; details: HepG2, 24 h
[14] = target: T1, DNA topoisomerase 2-alpha; assay: Inhibition of human topoisomerase-2alpha mediated decatenation at 500 uM using kinetoplast DNA as substrate after 30 mins in presence of ATP by ethidium bromide staining-based gel electrophoresis method relative to control; parameters: scale not given: the % may be the effect or the level left
[15] = target: T1, DNA topoisomerase 2-alpha; assay: Inhibition of human topoisomerase 2alpha using supercoiled pNO1 plasmid as substrate after 30 mins by HTS assay

T1 sequence (P11388 whole entry): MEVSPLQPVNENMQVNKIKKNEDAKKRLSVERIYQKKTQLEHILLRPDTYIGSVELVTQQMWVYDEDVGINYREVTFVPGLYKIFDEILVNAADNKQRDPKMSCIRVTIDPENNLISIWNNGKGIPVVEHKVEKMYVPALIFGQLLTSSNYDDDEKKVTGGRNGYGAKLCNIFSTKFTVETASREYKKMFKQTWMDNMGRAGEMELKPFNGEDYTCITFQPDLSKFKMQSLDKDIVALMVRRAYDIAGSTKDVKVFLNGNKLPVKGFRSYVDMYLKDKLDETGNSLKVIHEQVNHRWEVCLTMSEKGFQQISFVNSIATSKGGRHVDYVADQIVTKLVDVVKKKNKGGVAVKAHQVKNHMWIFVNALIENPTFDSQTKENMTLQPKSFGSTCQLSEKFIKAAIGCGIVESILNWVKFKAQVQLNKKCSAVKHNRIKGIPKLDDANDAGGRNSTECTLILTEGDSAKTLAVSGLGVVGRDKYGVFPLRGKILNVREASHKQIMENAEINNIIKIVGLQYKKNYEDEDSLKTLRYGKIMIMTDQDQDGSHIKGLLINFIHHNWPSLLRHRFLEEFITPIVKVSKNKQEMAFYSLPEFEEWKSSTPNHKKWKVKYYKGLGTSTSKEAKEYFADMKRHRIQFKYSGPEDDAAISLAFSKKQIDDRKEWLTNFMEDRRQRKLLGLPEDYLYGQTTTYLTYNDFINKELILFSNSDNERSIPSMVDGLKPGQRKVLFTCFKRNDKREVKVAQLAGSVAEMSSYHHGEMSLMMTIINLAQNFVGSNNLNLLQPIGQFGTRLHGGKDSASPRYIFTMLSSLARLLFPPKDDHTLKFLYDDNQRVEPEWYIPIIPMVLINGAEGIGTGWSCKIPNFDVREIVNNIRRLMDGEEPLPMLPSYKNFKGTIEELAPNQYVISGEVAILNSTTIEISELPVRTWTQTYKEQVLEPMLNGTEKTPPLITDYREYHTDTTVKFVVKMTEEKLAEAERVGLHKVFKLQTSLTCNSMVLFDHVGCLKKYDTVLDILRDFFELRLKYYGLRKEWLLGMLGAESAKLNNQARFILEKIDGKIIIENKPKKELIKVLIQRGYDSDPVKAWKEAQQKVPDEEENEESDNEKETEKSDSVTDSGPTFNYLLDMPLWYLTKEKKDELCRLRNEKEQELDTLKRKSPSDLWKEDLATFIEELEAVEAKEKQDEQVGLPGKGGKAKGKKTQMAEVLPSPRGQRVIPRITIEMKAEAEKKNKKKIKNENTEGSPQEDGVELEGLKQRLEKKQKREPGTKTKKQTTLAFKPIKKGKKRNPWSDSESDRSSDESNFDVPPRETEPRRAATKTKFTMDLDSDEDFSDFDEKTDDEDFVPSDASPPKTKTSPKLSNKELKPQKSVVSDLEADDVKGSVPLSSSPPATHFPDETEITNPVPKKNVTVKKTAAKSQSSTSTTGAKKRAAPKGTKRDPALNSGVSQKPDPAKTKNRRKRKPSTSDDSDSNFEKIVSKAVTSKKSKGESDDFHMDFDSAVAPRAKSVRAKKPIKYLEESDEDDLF
Sequence of DNA topoisomerase 2-beta (Homo sapiens) (Q02880 whole entry): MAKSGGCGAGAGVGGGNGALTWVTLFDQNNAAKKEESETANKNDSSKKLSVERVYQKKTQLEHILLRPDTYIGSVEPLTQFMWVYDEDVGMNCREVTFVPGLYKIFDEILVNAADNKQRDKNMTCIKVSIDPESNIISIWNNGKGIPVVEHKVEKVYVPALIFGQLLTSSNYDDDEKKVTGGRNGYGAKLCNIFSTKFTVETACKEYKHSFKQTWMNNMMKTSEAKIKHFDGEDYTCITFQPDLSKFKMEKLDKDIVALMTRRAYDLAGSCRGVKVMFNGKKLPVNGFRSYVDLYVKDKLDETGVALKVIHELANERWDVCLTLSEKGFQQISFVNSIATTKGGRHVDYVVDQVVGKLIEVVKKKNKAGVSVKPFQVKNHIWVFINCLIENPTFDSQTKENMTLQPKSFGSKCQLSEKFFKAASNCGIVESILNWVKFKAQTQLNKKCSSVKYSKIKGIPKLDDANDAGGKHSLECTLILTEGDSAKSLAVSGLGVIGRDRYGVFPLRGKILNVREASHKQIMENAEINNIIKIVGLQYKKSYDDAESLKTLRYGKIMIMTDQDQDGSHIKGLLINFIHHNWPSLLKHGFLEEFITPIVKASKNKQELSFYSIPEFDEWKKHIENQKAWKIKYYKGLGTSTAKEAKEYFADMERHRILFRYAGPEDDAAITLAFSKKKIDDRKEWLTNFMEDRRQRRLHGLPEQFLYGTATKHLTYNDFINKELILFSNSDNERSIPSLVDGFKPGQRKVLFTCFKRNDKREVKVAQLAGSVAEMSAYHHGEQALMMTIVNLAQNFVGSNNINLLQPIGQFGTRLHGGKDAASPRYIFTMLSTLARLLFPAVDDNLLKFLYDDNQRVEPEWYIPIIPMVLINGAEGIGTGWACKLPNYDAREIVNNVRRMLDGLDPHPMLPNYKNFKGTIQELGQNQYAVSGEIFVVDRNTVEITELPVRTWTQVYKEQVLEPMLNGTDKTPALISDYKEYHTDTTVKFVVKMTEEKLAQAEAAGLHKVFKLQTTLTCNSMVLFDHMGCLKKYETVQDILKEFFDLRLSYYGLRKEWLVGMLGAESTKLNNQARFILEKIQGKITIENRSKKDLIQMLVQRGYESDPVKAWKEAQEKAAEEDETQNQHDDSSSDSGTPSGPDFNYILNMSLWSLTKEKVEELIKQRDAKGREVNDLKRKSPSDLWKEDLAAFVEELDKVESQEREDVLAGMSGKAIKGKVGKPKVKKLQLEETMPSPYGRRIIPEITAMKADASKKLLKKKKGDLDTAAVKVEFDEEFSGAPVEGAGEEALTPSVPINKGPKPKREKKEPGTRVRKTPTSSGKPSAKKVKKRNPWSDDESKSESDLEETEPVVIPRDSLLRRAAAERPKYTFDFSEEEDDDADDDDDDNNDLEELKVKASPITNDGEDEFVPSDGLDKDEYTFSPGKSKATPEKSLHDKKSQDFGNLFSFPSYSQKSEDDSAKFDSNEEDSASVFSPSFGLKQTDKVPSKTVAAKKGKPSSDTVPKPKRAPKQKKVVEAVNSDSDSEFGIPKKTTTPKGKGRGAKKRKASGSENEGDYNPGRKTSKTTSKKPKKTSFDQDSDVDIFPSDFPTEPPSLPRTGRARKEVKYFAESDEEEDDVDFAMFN

SMILES	Activity (MCF7)	Activity (HepG2 [1])	further results
O=C(O)c1cccc(CSc2nc(SCc3ccccc3F)[nH]c(=O)n2)c1	inactive	inactive	
CC(C(=O)O)c1ccc(CSc2nc(SCc3ccccc3F)[nH]c(=O)n2)cc1 (centres undefined)	inactive	inactive	
O=C(O)c1cccc(CSc2nc(SCc3cccc(Cl)c3)[nH]c(=O)n2)c1	inactive	inactive	
O=c1nc(SCc2cccc(O)c2)nc(SCc2ccc(Cl)cc2)[nH]1	inactive	inactive	
O=c1nc(SCc2ccc3nonc3c2)nc(SCc2cccc(Cl)c2)[nH]1	inactive	inactive	
O=C(O)c1cccc(CSc2nc(SCc3ccc(Cl)cc3)[nH]c(=O)n2)c1	inactive	inactive	
O=c1nc(SCc2cc(F)c(F)cc2F)nc(SCc2ccc(Cl)cc2)[nH]1	inactive	inactive	
O=c1nc(SCc2ccc(C(F)(F)F)cc2)nc(SCc2ccccc2F)[nH]1			Activity [2]: 98.2%; Activity [3]: 0%; Activity [4]: 0%; Activity [5]: 0%
COc1cc([C@@H]2c3cc4c(cc3[C@@H](O[C@@H]3O[C@@H]5CO[C@@H](C)O[C@H]5[C@H](O)[C@H]3O)[C@H]3COC(=O)[C@H]23)OCO4)cc(OC)c1O [ETOPOSIDE]			Activity [2]: 100%; Activity [6]: 25.79%; Activity [7]: 35.56%; Activity [3]: 93.4%; Activity [4]: 14.7%; Activity [8]: 39.98%; Activity [5]: 23.9%; Activity [9]: 4.09%; Activity [10]: 13.72%; Activity [11]: 34.79%; Activity [12]: Dose-dependent effect; EC50 (HepG2 [13]): 60.5 to 93.4 µM; Activity [14]: 2.27%
O=c1nc(SCc2ccc3nonc3c2)nc(SCc2ccccc2F)[nH]1	inactive	inactive	
O=c1nc(SCc2ccc(CO)cc2)nc(SCc2ccc(Cl)cc2)[nH]1	inactive	inactive	
O=c1nc(SCc2ccc(CO)cc2)nc(SCc2ccccc2F)[nH]1	inactive	inactive	
NC(=O)c1cccc(CSc2nc(SCc3cccc(Cl)c3)[nH]c(=O)n2)c1	inactive	inactive	
O=c1nc(SCc2cccc(O)c2)nc(SCc2cccc(Cl)c2)[nH]1	inactive	inactive	
CC(C)c1ccc(CSc2nc(SCc3ccc(Cl)cc3)[nH]c(=O)n2)cc1	inactive	inactive	
O=c1nc(SCc2cc(F)cc(C(F)(F)F)c2)nc(SCc2ccccc2F)[nH]1	inactive	inactive	Activity [2]: 99.4%; Activity [3]: 12.5%; Activity [4]: 0%; Activity [5]: 0%
O=c1nc(SCc2cccc(O)c2)nc(SCc2ccccc2F)[nH]1	inactive	inactive	
CC(C(=O)O)c1ccc(CSc2nc(SCc3cccc(Cl)c3)[nH]c(=O)n2)cc1 (centres undefined)	inactive	inactive	
O=c1nc(SCc2c(F)cccc2F)nc(SCc2ccccc2F)[nH]1	inactive	inactive	
CC(C(=O)O)c1ccc(CSc2nc(SCc3ccc(Cl)cc3)[nH]c(=O)n2)cc1 (centres undefined)	inactive	inactive	
O=c1nc(SCc2cc(F)cc(C(F)(F)F)c2)nc(SCc2cccc(Cl)c2)[nH]1			Activity [2]: 91.8%; Activity [3]: 0%; Activity [4]: 0%; Activity [5]: 0%
O=c1nc(SCc2ccc(CO)cc2)nc(SCc2cccc(Cl)c2)[nH]1	inactive	inactive	
NC(=O)c1cccc(CSc2nc(SCc3ccccc3F)[nH]c(=O)n2)c1	inactive	inactive	
NC(=O)c1cccc(CSc2nc(SCc3ccc(Cl)cc3)[nH]c(=O)n2)c1	inactive	inactive	
O=c1nc(SCc2c(F)cccc2F)nc(SCc2ccc(Cl)cc2)[nH]1	inactive	inactive	
O=c1nc(SCc2cc(F)cc(C(F)(F)F)c2)nc(SCc2ccc(Cl)cc2)[nH]1	inactive	inactive	
O=c1nc(SCc2c(F)cccc2F)nc(SCc2cccc(Cl)c2)[nH]1	inactive	inactive	
O=c1nc(SCc2ccccc2)nc(SCc2cccc(Cl)c2)[nH]1			IC50 [15]: 57.6 µM

Source: ChEMBL document CHEMBL4393709, “Structure-guided optimization of 4,6-substituted-1,3,5-triazin-2(1H)-ones as catalytic inhibitors of human DNA topoisomerase IIα” (Eur J Med Chem, 2019)
